This is an account of results in the RNAGym collection of RNA variant scans (doi:10.1126/science.aae0568).

First the molecules themselves.
B1: tRNA (parent)
chain: GUUCCGUUGGCGUAAUGGUAACGCGUCUCCCUCCUAAGGAGAAGACUGCGGGUUCGAGUCCCGUACGGAACG

This sample holds only a part of the variants without activity.

The variants in this data set derive from B1. Kind of data set: yeast fitness relative to wild type (ratio to wild type); higher = fitter; tRNA-Arg(CCU), competitive growth, 37 C, YPD. The procedure, abridged: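 Variants of the tRNA-Arg(CCU) gene were chemically synthesised with a 3% per-site mutation rate across 69 sites and placed at the native genomic locus in Saccharomyces cerevisiae. Six parallel replicates of the pooled strains were competed in YPD at 37°C for 24 hours, and gene amplicons from the start and end populations were read by 100-nucleotide paired-end sequencing. Darwinian fitness relative to wild type was derived from changes in genotype frequencies. Genotypes required ≥ 100 starting reads, and estimates < 0.5 were set to 0.5.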
In the case of C11U G38A, the yeast fitness worked out at 1.02.

Consider C11U U13C A42U G63A, for which the yeast fitness was not above 0.5.

In the case of C11U C30U C34G, the yeast fitness was 0.576.

In the case of C11U G44A U53G, the yeast fitness is 0.529.

Take C11U C46U G67C: the yeast fitness is 0.608.

Regarding C11U U13C C27G A69C, the yeast fitness was not above 0.5.

On to C11U U16C C31U A69G, for which the yeast fitness was not above 0.5.

Regarding C11U U26A A43U C60A A65G, the yeast fitness is 0.531.

Take C11U U26G U28C C49A G58C C62U: the yeast fitness stood at 0.527.

In the case of C11U G44C G67A, the yeast fitness was found to be 0.638.

Regarding C11U U26A C31G A37U, the yeast fitness is not above 0.5.

Regarding C11U G41A A65U, the yeast fitness came out at 0.515.

As for C11U G56A A65C, the yeast fitness amounted to 0.732.

Consider C11U U16A C24G A42C, for which the yeast fitness was not above 0.5.

As to C11U C34A A36C, the yeast fitness is not above 0.5.

Consider C11U U13C C30U, for which the yeast fitness was 0.769.

Turning to C11U G12A C66U, the yeast fitness is 0.587.

In the case of C11U G25A A43G, the yeast fitness was 0.592.

For C11U C30G A40G G50C G51C, the yeast fitness was not above 0.5.

Turning to C11U U19A A42G, the yeast fitness amounted to 0.56.

On to C11U C30A A65C, for which the yeast fitness was determined as 0.685.

For C11U G44A C61A, the yeast fitness was 0.823.

For the variant C11U C31G A57U G67U, the yeast fitness was not above 0.5.

Regarding C11U U19G C27U U47C A70U, the yeast fitness was not above 0.5.

Turning to C11U C29G A37C A42U A57G, the yeast fitness was not above 0.5.

Consider C11U C30U C55G, for which the yeast fitness stood at 0.541.

With C11U C61A C62U G63C A70U, the yeast fitness is not above 0.5.

With C11U G39C G41A, the yeast fitness is not above 0.5.

As for C11U C29U G48A, the yeast fitness is 0.621.

As for C11U C29A, the yeast fitness amounted to 0.824.

Regarding C11U U19G C27U G48A C66U, the yeast fitness was not above 0.5.

In the case of C11U G67C, the yeast fitness worked out at 0.792.

C11U C29G A36U C66A: the yeast fitness was not above 0.5.

On to C11U U16C G58C, for which the yeast fitness worked out at 0.653.

Take C11U U35C A36U C46U: the yeast fitness was 0.75.

For the variant C11U C62G C66A, the yeast fitness was not above 0.5.

Consider C11U C62A, for which the yeast fitness is 0.743.

In the case of C11U C62G, the yeast fitness worked out at 0.912.

Consider C11U C62U, for which the yeast fitness was found to be 0.943.

Turning to C11U U28A U54C, the yeast fitness was not above 0.5.

For the variant C11U C31U A42C G44A A45U, the yeast fitness is not above 0.5.

Take C11U G56C C62U G68U: the yeast fitness is not above 0.5.

C11U G44A C55G: the yeast fitness amounted to 0.572.

For the variant C11U C33U G68C, the yeast fitness was 0.527.

For C11U C33U A69U, the yeast fitness stood at 0.605.

Consider C11U C29U C66U, for which the yeast fitness was found to be 0.603.

As to C11U G44A C60G U64C, the yeast fitness is not above 0.5.

For the variant C11U U13G A21G U26C C27G G48C G67A, the yeast fitness was not above 0.5.

C11U C31U A37U A70U: the yeast fitness is not above 0.5.

In the case of C11U C31U G51C, the yeast fitness is not above 0.5.

C11U U16C C24U A42C G56C A65C: the yeast fitness is not above 0.5.

Regarding C11U U16A G67A, the yeast fitness amounted to 0.551.

Take C11U U28G C29A: the yeast fitness was not above 0.5.

Regarding C11U G48A C62A, the yeast fitness turned out to be 0.762.

Regarding C11U U16A U47C, the yeast fitness is 0.838.

For the variant C11U G12A G44C C46U U59A, the yeast fitness is not above 0.5.

Regarding C11U G38A A40U G52C G68C A69G, the yeast fitness was not above 0.5.

Turning to C11U C61U G68A, the yeast fitness came out at 0.615.

Consider C11U G25C C55U, for which the yeast fitness is not above 0.5.

With C11U G25A C66U A70C, the yeast fitness worked out at 0.688.

C11U G23C G58A: the yeast fitness was 0.669.

Turning to C11U G25A A43G G51C C55G, the yeast fitness is 0.695.

Take C11U C55G: the yeast fitness was 0.594.

Consider C11U U19A C29U C30G, for which the yeast fitness is not above 0.5.

Regarding C11U C29U A45C C60G A65C, the yeast fitness was not above 0.5.

For the variant C11U G63C C66U, the yeast fitness was not above 0.5.

Regarding C11U C30U G41C, the yeast fitness was not above 0.5.

Turning to C11U C29A A57U C62U, the yeast fitness was not above 0.5.

Take C11U C27U G52C C55G: the yeast fitness is not above 0.5.

Consider C11U U13A A20C C22G, for which the yeast fitness was not above 0.5.

For C11U G52C C61G, the yeast fitness was not above 0.5.

Consider C11U G12A C61U, for which the yeast fitness came out at 0.511.

For C11U C31U U59A, the yeast fitness was not above 0.5.

For the variant C11U G48C A65G, the yeast fitness was found to be 0.714.

On to C11U G18A C31U A40U U47G, for which the yeast fitness was not above 0.5.

As for C11U C29G C55G A57G, the yeast fitness is not above 0.5.

C11U U13G U19A C22G G25A: the yeast fitness was found to be 0.604.

C11U C34U A43G: the yeast fitness was not above 0.5.

Turning to C11U G52A A69C, the yeast fitness stood at 0.865.

For C11U C55A G56C G67C, the yeast fitness is not above 0.5.

As to C11U C31G C46A, the yeast fitness came out at 0.629.

As to C11U C31G C46G, the yeast fitness was found to be 0.673.

With C11U C61A G67A, the yeast fitness came to 0.53.

For C11U U13G C29U C34G C46G G58A, the yeast fitness was not above 0.5.

Regarding C11U U28C U32G A70U, the yeast fitness is not above 0.5.

In the case of C11U U19A C60G G68A, the yeast fitness was not above 0.5.

As for C11U C30G G56C, the yeast fitness is not above 0.5.

For C11U C34G G38C C61U, the yeast fitness was not above 0.5.

For the variant C11U C30U, the yeast fitness came to 0.748.

On to C11U G51A C61G, for which the yeast fitness is not above 0.5.

In the case of C11U C55G A69C, the yeast fitness was determined as 0.509.

Take C11U C29A U54A A70C: the yeast fitness was not above 0.5.

For C11U G41A A42G A70U, the yeast fitness is not above 0.5.

As to C11U U16A A36C A43G C62G A65U, the yeast fitness is not above 0.5.

C11U U13C A42U C55A G56A: the yeast fitness was 0.762.

As for C11U U13A C62U, the yeast fitness stood at 0.721.

On to C11U G25C, for which the yeast fitness came out at 0.982.

Turning to C11U G38C C55G G67A, the yeast fitness is not above 0.5.

For C11U C34G A40C A43G G51C, the yeast fitness is not above 0.5.

As to C11U C46U G52C U59C C66U, the yeast fitness was not above 0.5.

Consider C11U C31G A57U, for which the yeast fitness was determined as 0.533.

For the variant C11U C33G U54A U64A, the yeast fitness was not above 0.5.

For the variant C11U G41C, the yeast fitness worked out at 0.852.

On to C11U U19G G51C C61G, for which the yeast fitness is not above 0.5.

In the case of C11U U13G A20U U53G, the yeast fitness is not above 0.5.

As to C11U U19G G51C C66A, the yeast fitness came to 0.578.

In the case of C11U U16C C33A U53C, the yeast fitness was not above 0.5.

Regarding C11U G56C, the yeast fitness is 0.709.

As for C11U C29G C31U, the yeast fitness is 0.531.

With C11U U47C G48A G56A, the yeast fitness was not above 0.5.

For C11U C61U A70G, the yeast fitness is 0.77.

For the variant C11U G23C, the yeast fitness is 0.757.

Consider C11U C29G A37C A42U, for which the yeast fitness is not above 0.5.

Take C11U G38C U64G A70C: the yeast fitness is not above 0.5.

Consider C11U G25A U59G, for which the yeast fitness was found to be 0.538.

With C11U G12A C24U U47C, the yeast fitness is not above 0.5.

For C11U U19G U35G, the yeast fitness is not above 0.5.

As for C11U U19A G41A A65U, the yeast fitness was not above 0.5.

Turning to C11U U26G G56A, the yeast fitness is not above 0.5.

In the case of C11U C33G C61U, the yeast fitness is not above 0.5.

Take C11U C46U G56C A69U: the yeast fitness is not above 0.5.

As to C11U G44C C62A, the yeast fitness is not above 0.5.

Consider C11U C34U G48A G67U, for which the yeast fitness is not above 0.5.

As for C11U C31U, the yeast fitness was 0.804.

In the case of C11U C31A, the yeast fitness came to 0.725.

On to C11U U35C C46G G52C G68C, for which the yeast fitness is not above 0.5.

For the variant C11U C49U C61A, the yeast fitness was determined as 0.555.

On to C11U C31U C60A, for which the yeast fitness was not above 0.5.

On to C11U G51A, for which the yeast fitness was 0.727.

For C11U C31G A37U G51C G58A, the yeast fitness is not above 0.5.

Take C11U C29A A57U C62U A70U: the yeast fitness is not above 0.5.

Take C11U C30A U47A: the yeast fitness was 0.57.

In the case of C11U U19G C27U G48A C61G, the yeast fitness is not above 0.5.

In the case of C11U G56C C62U, the yeast fitness was determined as 0.575.

Take C11U C31U U47C: the yeast fitness stood at 0.78.

For the variant C11U U19C, the yeast fitness was 0.941.

Take C11U U32G U59C: the yeast fitness was not above 0.5.

For the variant C11U U32A, the yeast fitness was 0.772.

On to C11U U32C, for which the yeast fitness is 0.933.

In the case of C11U C33G C60A, the yeast fitness was not above 0.5.

As for C11U U19A C61U G68A, the yeast fitness is not above 0.5.

For C11U U32A C34A A43C C61U G68A, the yeast fitness is not above 0.5.

As to C11U U19A A43U C49U U59A G63A, the yeast fitness is not above 0.5.

Consider C11U G25A C29A A42C A45G, for which the yeast fitness was not above 0.5.

Turning to C11U C31G C46G C66U, the yeast fitness is 0.564.

Regarding C11U C55G C66U, the yeast fitness is not above 0.5.

In the case of C11U G52C A69G, the yeast fitness was not above 0.5.

As to C11U U28C C30G C49G, the yeast fitness was not above 0.5.

For C11U G17C A37G G56C C61A A65G C66G, the yeast fitness is not above 0.5.

Consider C11U C30G G58A, for which the yeast fitness was not above 0.5.

On to C11U G39C C66U, for which the yeast fitness was 0.558.

Take C11U G41C C60G: the yeast fitness stood at 0.647.

On to C11U U32A G50A G51A G56C C61G, for which the yeast fitness is not above 0.5.

For the variant C11U C31U G41U C49U, the yeast fitness amounted to 0.522.

For the variant C11U U26C U47A U64A, the yeast fitness is not above 0.5.

On to C11U G51A U59A, for which the yeast fitness was not above 0.5.

As to C11U G41C A42G, the yeast fitness was 0.547.

Turning to C11U U28A C29U, the yeast fitness is 0.93.

Regarding C11U G25A A70C, the yeast fitness worked out at 0.892.

Regarding C11U G48A G67C, the yeast fitness was 0.731.

Regarding C11U G44A A65C, the yeast fitness came out at 0.704.

As for C11U U13C A69C, the yeast fitness turned out to be 0.737.

As for C11U G63C, the yeast fitness is 0.725.

C11U G17C A21C C24A G41A C46G C61A: the yeast fitness is not above 0.5.

On to C11U U19G C33U A40G G67A, for which the yeast fitness is not above 0.5.

For C11U C49U A65C, the yeast fitness was 0.727.

Regarding C11U C34G A45C G51A A65U, the yeast fitness is not above 0.5.
